Experimental data published in ChEMBL document CHEMBL1926642, “Relevance of the C-5 position to schweinfurthin induced cytotoxicity” (2011).

Key:
Format in all cases: functional
[1] = test system: HL-60(TB); experiment: Growth inhibition of human HL-60(TB) cells after 48 hrs by sulforhodamine B assay; settings: HL-60, 48 h
Procedure, shortened: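 Run in the NCI 60 cell-line screen as the full 5-dose assay that follows initial single-dose testing; GI50 is read from the dose series.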

[2] = test system: K562; experiment: Growth inhibition of human K562 cells after 48 hrs by sulforhodamine B assay; settings: K562, 48 h
[3] = test system: MOLT-4; experiment: Growth inhibition of human MOLT4 cells after 48 hrs by sulforhodamine B assay; settings: MOLT-4, 48 h
[4] = test system: RPMI-8226; experiment: Growth inhibition of human RPMI8226 cells after 48 hrs by sulforhodamine B assay; settings: RPMI-8226, 48 h
[5] = test system: EKVX; experiment: Growth inhibition of human EKVX cells after 48 hrs by sulforhodamine B assay
[6] = test system: NCI-H226; experiment: Growth inhibition of human NCI-H226 cells after 48 hrs by sulforhodamine B assay; settings: NCI-H226, 48 h
[7] = test system: NCI-H522; experiment: Growth inhibition of human NCI-H522 cells after 48 hrs by sulforhodamine B assay; settings: NCI-H522, 48 h
[8] = test system: COLO 205; experiment: Growth inhibition of human COLO205 cells after 48 hrs by sulforhodamine B assay; settings: COLO 205, 48 h
[9] = test system: HCC 2998; experiment: Growth inhibition of human HCC2998 cells after 48 hrs by sulforhodamine B assay; settings: HCC 2998, 48 h
[10] = test system: HCT-116; experiment: Growth inhibition of human HCT116 cells after 48 hrs by sulforhodamine B assay; settings: HCT-116, 48 h
[11] = test system: HT-29; experiment: Growth inhibition of human HT-29 cells after 48 hrs by sulforhodamine B assay; settings: HT-29, 48 h
[12] = test system: SW-620; experiment: Growth inhibition of human SW620 cells after 48 hrs by sulforhodamine B assay; settings: SW-620, 48 h
[13] = test system: SF-268; experiment: Growth inhibition of human SF268 cells after 48 hrs by sulforhodamine B assay; settings: SF-268, 48 h
[14] = test system: SF-539; experiment: Growth inhibition of human SF539 cells after 48 hrs by sulforhodamine B assay; settings: SF-539, 48 h
[15] = test system: U-251; experiment: Growth inhibition of human U251 cells after 48 hrs by sulforhodamine B assay; settings: U-251, 48 h
[16] = test system: LOX IMVI; experiment: Growth inhibition of human LOXIMVI cells after 48 hrs by sulforhodamine B assay
[17] = test system: M14; experiment: Growth inhibition of human M14 cells after 48 hrs by sulforhodamine B assay; settings: M14, 48 h
[18] = test system: MDA-MB-435; experiment: Growth inhibition of human MDA-MB-435 cells after 48 hrs by sulforhodamine B assay; settings: MDA-MB-435, 48 h
[19] = test system: SK-MEL-2; experiment: Growth inhibition of human SK-MEL-2 cells after 48 hrs by sulforhodamine B assay; settings: SK-MEL-2, 48 h
[20] = test system: SK-MEL-28; experiment: Growth inhibition of human SK-MEL-28 cells after 48 hrs by sulforhodamine B assay; settings: SK-MEL-28, 48 h
[21] = test system: UACC-257; experiment: Growth inhibition of human UACC257 cells after 48 hrs by sulforhodamine B assay; settings: UACC-257, 48 h
[22] = test system: OVCAR-3; experiment: Growth inhibition of human OVCAR3 cells after 48 hrs by sulforhodamine B assay; settings: OVCAR-3, 48 h
[23] = test system: OVCAR-4; experiment: Growth inhibition of human OVCAR4 cells after 48 hrs by sulforhodamine B assay; settings: OVCAR-4, 48 h
[24] = test system: NCI/ADR-RES; experiment: Growth inhibition of human NCI/ADR-RES cells after 48 hrs by sulforhodamine B assay
[25] = test system: A498; experiment: Growth inhibition of human A498 cells after 48 hrs by sulforhodamine B assay; settings: A498, 48 h
[26] = test system: ACHN; experiment: Growth inhibition of human ACHN cells after 48 hrs by sulforhodamine B assay
[27] = test system: CAKI-1; experiment: Growth inhibition of human Caki1 cells after 48 hrs by sulforhodamine B assay; settings: CAKI-1, 48 h
[28] = test system: TK-10; experiment: Growth inhibition of human TK10 cells after 48 hrs by sulforhodamine B assay; settings: TK-10, 48 h
[29] = test system: UO-31; experiment: Growth inhibition of human UO31 cells after 48 hrs by sulforhodamine B assay; settings: UO-31, 48 h
[30] = Growth inhibition of human Hs 578T cells after 48 hrs by sulforhodamine B assay
[31] = test system: BT-549; experiment: Growth inhibition of human BT549 cells after 48 hrs by sulforhodamine B assay; settings: BT-549, 48 h
[32] = test system: MDA-MB-468; experiment: Growth inhibition of human MDA-MB-468 cells after 48 hrs by sulforhodamine B assay; settings: MDA-MB-468, 48 h
[33] = read-out: pLC50 (the source's name) (converted)

With `COc1cc(/C=C/c2cc(F)c3c(c2)C[C@@H]2C(C)(C)[C@H](O)CC[C@@]2(C)O3)cc(O)c1C/C=C(\C)CCC=C(C)C` the GI50 [1] was 1.82 µM, the CC50 [1, 33] was > 100 µM and the TGI ([1]; read-out: pTGI (converted)) was 5.5 µM. The GI50 [2] was 2.4 µM, the LC50 [2] was > 100 µM and the GI50 [3] was 2.04 µM. The LC50 [3] was > 100 µM, the TGI ([3]; read-out: pTGI (converted)) was 6.46 µM and the GI50 [4] was 2.04 µM. For the same molecule, the LC50 [4] was > 100 µM, the TGI ([4]; read-out: pTGI (converted)) was 4.79 µM and the GI50 [5] was 11.7 µM. For the same molecule, the LC50 (50% lethal concentration) [5] was 91.2 µM, the TGI ([5]; read-out: pTGI (converted)) was 33.1 µM and the GI50 [6] was 18.6 µM. The LC50 [6] was > 100 µM, the TGI ([6]; read-out: pTGI (converted)) was 45.7 µM and the GI50 [7] was 2.19 µM. It also gave an LC50 [7] of 30.9 µM, a TGI ([7]; read-out: pTGI (converted)) of 6.92 µM and a GI50 [8] of 12 µM. The LC50 [8] was 55 µM, the TGI ([8]; read-out: pTGI (converted)) was 25.7 µM and the GI50 [9] was 12.9 µM. It also gave an LC50 [9] of 56.2 µM, a TGI ([9]; read-out: pTGI (converted)) of 26.9 µM and a GI50 [10] of 2.45 µM. For the same molecule, the LC50 [10] was 20.4 µM, the TGI ([10]; read-out: pTGI (converted)) was 6.03 µM and the GI50 [11] was 2.57 µM. The LC50 (concentration killing 50% of cells) [11] was 41.7 µM, the TGI ([11]; read-out: pTGI (converted)) was 11 µM and the GI50 [12] was 3.02 µM. The LC50 [12] was 33.1 µM, the TGI ([12]; read-out: pTGI (converted)) was 9.12 µM and the GI50 [13] was 10.5 µM. For the same molecule, the LC50 [13] was 63.1 µM, the TGI ([13]; read-out: pTGI (converted)) was 25.7 µM and the GI50 [14] was 3.89 µM. The LC50 [14] was 43.7 µM, the TGI ([14]; read-out: pTGI (converted)) was 14.1 µM and the GI50 [15] was 2.04 µM. It also gave an LC50 [15] of 15.8 µM, a TGI ([15]; read-out: pTGI (converted)) of 5.01 µM and a GI50 [16] of 1.38 µM. For the same molecule, the LC50 [16] was 6.17 µM, the TGI ([16]; read-out: pTGI (converted)) was 2.88 µM and the GI50 [17] was 12.9 µM. For the same molecule, the LC50 [17] was 57.5 µM, the TGI ([17]; read-out: pTGI (converted)) was 26.9 µM and the GI50 [18] was 13.2 µM. The LC50 [18] was 63.1 µM, the TGI ([18]; read-out: pTGI (converted)) was 28.8 µM and the GI50 [19] was 15.5 µM. For the same molecule, the LC50 [19] was 75.9 µM, the TGI ([19]; read-out: pTGI (converted)) was 33.9 µM and the GI50 [20] was 12 µM. It also gave a CC50 [20, 33] of 56.2 µM, a TGI ([20]; read-out: pTGI (converted)) of 25.7 µM and a GI50 [21] of 16.2 µM. The LC50 [21] was 93.3 µM, the TGI ([21]; read-out: pTGI (converted)) was 38.9 µM and the GI50 [22] was 12 µM. It also gave an LC50 [22] of 58.9 µM, a TGI ([22]; read-out: pTGI (converted)) of 26.9 µM and a GI50 [23] of 12.6 µM. The LC50 [23] was > 100 µM, the TGI ([23]; read-out: pTGI (converted)) was 37.2 µM and the GI50 [24] was 3.89 µM. It also gave an LC50 [24] of 50.1 µM, a TGI ([24]; read-out: pTGI (converted)) of 14.1 µM and a GI50 [25] of 28.8 µM. For the same molecule, the LC50 [25] was > 100 µM, the TGI ([25]; read-out: pTGI (converted)) was > 100 µM and the GI50 [26] was 11.7 µM. For the same molecule, the LC50 [26] was 58.9 µM, the TGI ([26]; read-out: pTGI (converted)) was 26.3 µM and the GI50 [27] was 10.2 µM. For the same molecule, the LC50 [27] was 53.7 µM, the TGI ([27]; read-out: pTGI (converted)) was 23.4 µM and the GI50 [28] was 15.8 µM. It also gave an LC50 [28] of 67.6 µM, a TGI ([28]; read-out: pTGI (converted)) of 32.4 µM and a GI50 [29] of 2.51 µM. For the same molecule, the LC50 [29] was 27.5 µM, the TGI ([29]; read-out: pTGI (converted)) was 6.46 µM and the GI50 [30] was 8.71 µM. For the same molecule, the CC50 [30, 33] was > 100 µM, the TGI ([30]; read-out: pTGI (converted)) was > 100 µM and the GI50 [31] was 9.12 µM. The LC50 [31] was > 100 µM, the TGI ([31]; read-out: pTGI (converted)) was 37.2 µM and the GI50 [32] was 6.61 µM. For the same molecule, the LC50 [32] was 45.7 µM and the TGI ([32]; read-out: pTGI (converted)) was 20 µM.
